{"data": "Measured values pooled from the literature", "target": "Carbonic anhydrase 2 (CA2, Homo sapiens, UniProt P00918)", "effect on": "enzyme activity", "mode": "inhibitor", "note": "Protocols differ between the studies behind these lines."}
{"SMILES": "O=C(Nc1ccc2c(c1)C=CCP(=O)(O)O2)c1ccc([N+](=O)[O-])cc1", "method": "stopped-flow", "measurement": "Ki", "result": "> 10 µM"}
{"SMILES": "NC(=S)N/N=C1/c2ccccc2[C@@H]2[C@H]1[C@@H](c1ccccc1)[C@H](C(=O)c1ccccc1)[C@H]2c1ccccc1 (racemic)", "method": "absorbance", "measurement": "IC50", "result": "1.33 µM"}
{"SMILES": "CC(C)c1cc2c(c(O)c1O)[C@@]13CCCC(C)(C)[C@@H]1[C@H](OC3=O)[C@H]2O", "measurement": "IC50", "result": "0.00418 µM"}
{"SMILES": "COc1ccc(C(=O)[C@@H]2[C@@H](c3ccc(OC)cc3)[C@@H]3c4ccccc4/C(=N/NC(N)=S)[C@@H]3[C@H]2c2ccc(OC)cc2)cc1 (racemic)", "method": "absorbance", "measurement": "IC50", "result": "0.992 µM"}
{"SMILES": "N#C[Se]CCCCOc1ccc2c(-c3ccccc3)cc(=O)oc2c1", "method": "stopped-flow", "measurement": "Ki", "result": "> 100 µM"}
{"SMILES": "CC(C)c1cc2c(c(O)c1O)[C@@]1(C(=O)O)CCCC(C)(C)[C@@H]1CC2", "measurement": "IC50", "result": "0.00377 µM"}
{"SMILES": "N#C[Se]Cc1cc(=O)oc2cc(O)ccc12", "method": "stopped-flow", "measurement": "Ki", "result": "> 100 µM"}
{"SMILES": "O=C(Nc1ccc(F)cc1)Nc1ccc2c(c1)C=CCP(=O)(O)O2", "method": "stopped-flow", "measurement": "Ki", "result": "> 10 µM"}
{"SMILES": "NC(=S)N/N=C1/c2ccccc2[C@@H]2[C@H]1[C@@H](c1cccs1)[C@H](C(=O)c1cccs1)[C@H]2c1cccs1 (racemic)", "method": "absorbance", "measurement": "IC50", "result": "0.51 µM"}
{"SMILES": "O=C(Nc1ccc2c(c1)C=CCP(=O)(O)O2)c1cccs1", "method": "stopped-flow", "measurement": "Ki", "result": "> 10 µM"}
{"SMILES": "NC(=S)N/N=C1/c2ccccc2[C@@H]2[C@H]1[C@@H](c1ccc(Cl)cc1)[C@H](C(=O)c1ccc(Cl)cc1)[C@H]2c1ccc(Cl)cc1 (racemic)", "method": "absorbance", "measurement": "IC50", "result": "0.298 µM"}
{"SMILES": "O=C(Nc1ccc2c(c1)C=CCP(=O)(O)O2)c1ccc2ccccc2c1", "method": "stopped-flow", "measurement": "Ki", "result": "> 10 µM"}
{"SMILES": "CC(C)c1cc2c(c(O)c1O)[C@@]13CCCC(C)(C)[C@@H]1[C@@H](O)[C@@H]2OC3=O", "measurement": "Ki", "result": "0.00357 µM"}
{"SMILES": "O=C(Nc1ccc2c(c1)C=CCP(=O)(O)O2)c1ccco1", "method": "stopped-flow", "measurement": "Ki", "result": "> 10 µM"}
{"SMILES": "CC(C)c1cc2c(c(O)c1O)[C@@]13CCCC(C)(C)[C@@H]1C[C@@H]2OC3=O", "measurement": "Ki", "result": "0.0088 µM"}
